Data from ChEMBL document CHEMBL1154722, “Syntheses and evaluation of the antioxidant activity of acitretin analogs with amide bond(s) in the polyene spacer” (Eur J Med Chem, 2010).
Activity calls are given as the source filed them. The calls are words filed in the database; no cut-off is given here.

Key:
[1] = Antioxidant activity assessed as inhibition of AAPH-induced lipid peroxidation at 100 uM; type: functional
Summary of the method: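 Run at 37 °C in 0.05 M phosphate buffer pH 7.4 with 10 μL of 16 mM sodium linoleate (stock), compound in DMSO (10 μL). Oxidation started in air by 50 μL of 40 mM AAPH (stock). Conjugated diene formation followed as rising absorbance at 234 nm. Controls carried the same DMSO level. At least triplicate.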

[2] = system: Radical scavenging activity; experiment: Antioxidant activity assessed as DPPH radical scavenging activity at 100 uM after 20 mins by spectrophotometry; type: functional
Summary of the method: (§1)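 DPPH at 0.05 mM in absolute ethanol mixed with an equal volume of compound in DMSO. Mixture shaken and left 20 or 60 min. Absorbance read at 517 nm to give percent activity. Three replicates averaged.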

[3] = Inhibition of soybean lipoxygenase assessed as conversion of sodium linoleate to 13-hydroperoxylinoleate; set-up: species or system Glycine max
Summary of the method: (§2)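 Soybean lipoxygenase solution (1/9×10^-4 w/v in saline) incubated at room temperature with sodium linoleate and compound in DMSO. Conversion to 13-hydroperoxylinoleate recorded at 234 nm and compared with a standard inhibitor. At least triplicate.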

[4] = system: Glycine max; experiment: Inhibition of soybean lipoxygenase assessed as conversion of sodium linoleate to 13-hydroperoxylinoleate at 100 uM; summary of the method: as §2
[5] = system: Radical scavenging activity; experiment: Antioxidant activity assessed as DPPH radical scavenging activity at 100 uM after 60 mins by spectrophotometry; type: functional; summary of the method: as §1
[6] = system: Rattus norvegicus; experiment: Antiinflammatory activity in Fisher 344 rat assessed as inhibition of carrageenan-induced paw edema at 0.01 mmol/Kg, ip administered simultaneously with carrageenan measured after 3.5 hrs relative to control; type: functional; conditions: Fisher 344, ip
Summary of the method: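 Fischer-344 rats of both sexes (pregnant females excluded), 6–15 per group. Oedema induced in right hind paw by intradermal 0.1 ml 2% carrageenan in water. Compounds suspended in water with a few drops Tween 80, given ip at carrageenan injection. Rats killed at 3.5 h. Injected minus uninjected paw weight compared with water-treated controls as % inhibition. Mean of two experiments.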

[7] = system: Glycine max; experiment: Inhibition of soybean lipoxygenase assessed as conversion of sodium linoleate to 13-hydroperoxylinoleate at 50 uM; summary of the method: as §2
[8] = system: Glycine max; experiment: Inhibition of soybean lipoxygenase assessed as conversion of sodium linoleate to 13-hydroperoxylinoleate at 10 uM; summary of the method: as §2

Structure (SMILES)	inhibition [1]	Activity [2]	IC50 [3]	inhibition [4]	Activity [5]	inhibition in vivo at 10 µmol/kg [6]	inhibition [7]	inhibition [8]
O=C(O)/C=C/c1ccc(O)c(O)c1 [CAFFEIC ACID]	17.5%	5.5%	600 µM					
CC(C)(C)OC(=O)/C=C1/c2ccccc2-c2c(NC(=O)/C=C/c3ccc4c(c3)OCO4)cccc21	49%	inactive		43%	6%			
CC(Cc1ccc(O)c(O)c1)C(C)Cc1ccc(O)c(O)c1 (stereo not given)		81%			83%			
COc1ccc(NC(=O)c2cn(C(=O)/C=C/c3cc(OC)c(OC)cc3OC)c3ccccc23)c(OC)c1	42%	5%		69%				
COc1ccc(NC(=O)c2cn(C(=O)/C=C/C(=O)O)c3ccccc23)c(OC)c1	77%	10%	35 µM			46%		
O=C(O)/C=C/C(=O)n1cc(C(=O)Nc2cccc([N+](=O)[O-])c2)c2ccccc21	94%	inactive		26%				
COc1cc(OC)c(OC)cc1/C=C/C(=O)n1cc(/C=C/C(=O)OC(C)(C)C)c2ccccc21	80%	8.3%		85%			85%	0%
O=C(O)/C=C/c1cn(C(=O)/C=C/c2ccc3c(c2)OCO3)c2ccccc12	22%	21%	65 µM			34%		
COc1cc(OC)c(C2CC(=O)n3c2c(/C=C/C(=O)O)c2ccccc23)cc1OC (stereo not given)	57%	12%	45.2 µM			9%		
COc1cc(NC(=O)c2cn(C(=O)/C=C\C(=O)O)c3ccccc23)cc(OC)c1OC	8%	2%		42%				
COc1cc(OC)c(OC)cc1/C=C/C(=O)n1ccc(/C(C)=C/C(=O)OC(C)(C)C)c1	46%	8%		39%				
Cc1c(C)c2c(c(C)c1O)CCC(C)(C(=O)O)O2 (stereo not given)	63%							
CC(C)(C)OC(=O)/C=C/c1cn(C(=O)/C=C/c2ccc3c(c2)OCO3)c2ccccc12	95%	13%	82.5 µM					
COc1cc(NC(=O)c2cn(C(=O)/C=C/C(=O)O)c3ccccc23)cc(OC)c1OC	64%	26%		57%				
COc1ccc2c(c1)c(CC(=O)O)c(C)n2C(=O)c1ccc(Cl)cc1 [INDOMETHACIN]						47%		
O=C(O)/C=C/C(=O)n1cc(C(=O)Nc2ccccc2)c2ccccc21	85%	1%	52.4 µM					
COc1cc(NC(=O)c2cn(C(=O)CCC(=O)O)c3ccccc23)cc(OC)c1OC	34%	12.5%		10%				
COc1cc(C)c(/C=C/C(C)=C/C=C/C(C)=C/C(=O)O)c(C)c1C [ACITRETIN]	85%	inactive		1%		63%		
COc1ccc(NC(=O)c2cn(C(=O)/C=C/C(=O)OC(C)(C)C)c3ccccc23)c(OC)c1	68%	5%	100 µM			58.6%		
